# Like-named read-outs stand apart in the source and are kept apart here.
# What was measured:
# MDA-MB-231 = experiment: Cell proliferation assay; format: cell-based, human; conditions: read-out: IC50 MDA-MB-231; breast carcinoma; mean ± SD (n ≥ 2)
# How it was run: (§1)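 Mycoplasma-negative, STR-authenticated cells were seeded at 4000−6000/well and kept overnight at 37 °C, 5% CO2. Graded test compound concentrations or solvent control were added to triplicate wells. Adherent lines were read by SRB (OD 510 nm) and suspension lines by MTT (OD 570 nm). IC50 was obtained by nonlinear regression. Results are means ± SD (n ≥ 2).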
# PC-3 = experiment: Cell proliferation assay; format: cell-based, human; conditions: read-out: IC50 PC-3; prostate carcinoma; mean ± SD (n ≥ 2)
# How it was run: as §1
# H1975 = experiment: Cell proliferation assay; format: cell-based; conditions: read-out: IC50 H1975; lung carcinoma; mean ± SD (n ≥ 2)
# How it was run: as §1
# NCI-H460 = experiment: Cell proliferation assay; format: cell-based; conditions: read-out: IC50 NCI-H460; lung carcinoma; mean ± SD (n ≥ 2)
# How it was run: as §1
# A-431 = experiment: Cell proliferation assay; format: cell-based; conditions: read-out: IC50 A-431; squamous cell carcinoma; mean ± SD (n ≥ 2)
# How it was run: as §1
# HPAF-II = experiment: Cell proliferation assay; format: cell-based; conditions: read-out: IC50 HPAF-II; pancreatic carcinoma; mean ± SD (n ≥ 2)
# How it was run: as §1
# NUGC-3 = experiment: Cell proliferation assay; format: cell-based; conditions: read-out: IC50 NUGC-3; gastric carcinoma; mean ± SD (n ≥ 2)
# How it was run: as §1
# KATO III = experiment: Cell proliferation assay; format: cell-based; conditions: read-out: IC50 KATO III; gastric carcinoma; mean ± SD (n ≥ 2)
# How it was run: as §1
# HCT116 = experiment: Cell proliferation assay; format: cell-based; conditions: read-out: IC50 HCT116; colorectal carcinoma; mean ± SD (n ≥ 2)
# How it was run: as §1
# DOHH2 = experiment: Cell proliferation assay; format: cell-based; conditions: read-out: IC50 DOHH2; diffuse large B cell lymphoma; mean ± SD (n ≥ 2)
# How it was run: as §1
# SUDHL-4 = experiment: Cell proliferation assay; format: cell-based; conditions: read-out: IC50 SUDHL-4; diffuse large B cell lymphoma; mean ± SD (n ≥ 2)
# How it was run: as §1
# K562 = experiment: Cell proliferation assay; format: cell-based; conditions: read-out: IC50 K562, mean ± SD (n ≥ 2)
# How it was run: as §1
# MV-4-11 = experiment: Cell proliferation assay; format: cell-based; conditions: read-out: IC50 MV-4-11; acute myeloid leukemia; mean ± SD (n ≥ 2)
# How it was run: as §1
# K562/ADR = experiment: Cell proliferation assay, multidrug-resistant K562/ADR; format: cell-based; conditions: for RF (resistance factor): K562/ADR versus K562; for IC50: read-out: IC50 K562/ADR, multidrug-resistant subline, mean ± SD (n ≥ 2)
# How it was run: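 K562/ADR cells were derived from parental K562 by stepwise increases in ADR concentration. Proliferation was measured by the SRB (adherent) or MTT (suspension) method: 4000−6000 cells/well seeded overnight at 37 °C, 5% CO2, graded test compound in triplicate wells. IC50 was obtained by nonlinear regression. The resistance factor compares K562/ADR with parental K562. Results are means ± SD (n ≥ 2).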
# MDA-MB-231 cells = experiment: Cell cycle analysis by flow cytometry; format: cell-based, human; conditions: MDA-MB-231, 24 h treatment
# How it was run: (§2)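 Cells were seeded in 12-well plates overnight, then exposed to test compound for 24 h. Cells were trypsinized, washed in cold PBS and fixed overnight in 70% ethanol at −20 °C. After two PBS washes they were stained 30 min at 37 °C with 50 μg/mL propidium iodide plus 20 μg/mL RNase A. About 10,000 cells were acquired by flow cytometry. Results are means ± SD; two-tailed unpaired t test.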
# PC-3 cells = experiment: Cell cycle analysis by flow cytometry; format: cell-based, human; conditions: PC-3, 24 h treatment
# How it was run: as §2
# [1] = system: cyclin A2, cyclin B1, and cyclin D1; experiment: Western blot of cell cycle-related proteins; format: cell-based, human; conditions: MDA-MB-231 and PC-3 cells, 24 h, dose-dependent
# How it was run: (§3)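 MDA-MB-231 and PC-3 cells were seeded in 12-well plates overnight, then exposed to a concentration gradient of test compound. Cells were lysed in SDS sample buffer, and equal protein amounts were run on SDS-PAGE and transferred to PVDF. Membranes were probed with primary antibodies, then HRP-conjugated secondary antibodies, and detected by ECL chemiluminescence.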
# [2] = system: P-AKT, P-STAT3, P-STAT5, P-P38; experiment: Western blot of JAK/STAT5, PI3K/AKT and p38 MAPK pathways; format: cell-based, human; conditions: MDA-MB-231 and PC-3 cells, 24 h, concentration-dependent
# How it was run: as §3
# MDR1 = experiment: Western blot of MDR1 in K562/ADR; format: cell-based; conditions: 48 h, concentration-dependent
# How it was run: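 K562 and K562/ADR cells were seeded in 12-well plates overnight and treated with a concentration gradient of test compound for 48 h. Lysates in SDS sample buffer (equal protein) were separated by SDS-PAGE and transferred to PVDF. MDR1 was probed with primary and HRP-conjugated secondary antibodies and detected by ECL.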
# [3] = Boron biodistribution of compound 1d by ICP-mass; format: in vivo, mice; conditions: 3 h postinjection
# How it was run: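 Mice bearing subcutaneous tumours got a single intraperitoneal injection of 2 mg test compound in saline/DMSO and were sacrificed at 3 h. Blood was taken by cardiac puncture, and major organs and tumour were harvested and weighed. Tissue was digested 2 days at room temperature in 1 mL 1:1 concentrated H2SO4/HNO3, diluted 100-fold in water and filtered (0.22 μm). Boron was measured by ICP-OES and ICP-MS as μg/g tissue.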
Substance,IC50 (MDA-MB-231),IC50 (PC-3),IC50 (H1975),IC50 (NCI-H460),IC50 (A-431),IC50 (HPAF-II),IC50 (NUGC-3),IC50 (KATO III),IC50 (HCT116),IC50 (DOHH2),IC50 (SUDHL-4),IC50 (K562; chronic myeloid leukemia),IC50 (MV-4-11),other results
"3-(1,2-Dicarba-closo-dodecarboranyl)-4-oxo-4H-chromen-7-yl Sulfurofluoridate [Compound 1m]",5.46 ± 0.61 µM,4.99 ± 2.76 µM,5.63 ± 0.3 µM,3.19 ± 0.18 µM,4.86 ± 0.21 µM,2.67 ± 0.55 µM,2.54 ± 0.37 µM,3.55 ± 0.15 µM,2.86 ± 0.23 µM,1.93 ± 0.12 µM,4.29 ± 0.54 µM,4.52 ± 0.8 µM,5.45 ± 0.26 µM,"IC50 (K562; parental cell line): 4.52 ± 0.806 µM; RF (resistance factor) (K562/ADR): 0.67; IC50 (K562/ADR): 3.04 ± 0.0347 µM; effect on cell cycle distribution (MDA-MB-231 cells): caused G0/G1 cell cycle arrest; effect on cell cycle distribution (PC-3 cells): caused G0/G1 cell cycle arrest; expression of cyclin A2, cyclin B1, and cyclin D1 [1]: downregulated; P-P38 expression [2]: upregulating; expression of P-AKT, P-STAT3, and P-STAT5 [2]: reduced; expression of MDR1 (MDR1): significantly inhibited"
"3-(1,2-Dicarba-closo-dodecarboranyl)-4H-chromen-4-one [Compound 1a]",75.2 ± 20.8 µM,66.6 ± 8.79 µM,,,,,,,,,,,,
"3-(1,2-Dicarba-closo-dodecarboranyl)-5,7-dihydroxy-4H-chromen-4-one [Compound 1g]",5.34 ± 1.03 µM,5.14 ± 2.93 µM,5.13 ± 1.08 µM,5.93 ± 2.15 µM,4.84 ± 1.07 µM,4.14 ± 0.93 µM,4.79 ± 0.44 µM,5.02 ± 0.38 µM,4.21 ± 0.11 µM,5.23 ± 0.62 µM,6.16 ± 0.34 µM,7 ± 0.27 µM,5.65 ± 0.02 µM,
"3-(1,2-Dicarba-closo-dodecarboranyl)-5,7-dimethoxy-4H-chromen-4-one [Compound 1e]",55.8 ± 6.71 µM,53.1 ± 0.73 µM,,,,,,,,,,,,
"3-(1,2-Dicarba-closo-dodecarboranyl)-5-hydroxy-7-methoxy-4H-chromen-4-one [Compound 1f]",> 100 µM,> 100 µM,,,,,,,,,,,,
"3-(1,2-Dicarba-closo-dodecarboranyl)-7-hydroxy-4H-chromen-4-one [Compound 1d]",5.59 ± 1.82 µM,5.24 ± 1.9 µM,5.27 ± 0.63 µM,4.24 ± 0.9 µM,4.09 ± 0.46 µM,3.56 ± 0.38 µM,3.36 ± 0.02 µM,4.38 ± 0.04 µM,3.42 ± 0.22 µM,2.78 ± 0.26 µM,5.4 ± 0.48 µM,5.29 ± 0.86 µM,4.25 ± 0.34 µM,"IC50 (K562; parental cell line): 5.29 ± 0.861 µM; RF (resistance factor) (K562/ADR): 0.93; IC50 (K562/ADR): 4.91 ± 0.094 µM; effect on cell cycle distribution (MDA-MB-231 cells): caused G0/G1 cell cycle arrest; effect on cell cycle distribution (PC-3 cells): caused G0/G1 cell cycle arrest; expression of cyclin A2, cyclin B1, and cyclin D1 [1]: downregulated; P-P38 expression [2]: upregulating; expression of P-AKT, P-STAT3, and P-STAT5 [2]: reduced; expression of MDR1 (MDR1): significantly inhibited; brain/blood uptake ratio (boron) [3]: 0.45; boron content in blood ([3]; 2 mg intraperitoneal, mice): 2.28 ± 0.99 µg/g; boron content in brain ([3]; 2 mg intraperitoneal, mice): 1.03 ± 0.43 µg/g; boron content in liver ([3]; 2 mg intraperitoneal, mice): 56.37 ± 4.71 µg/g; boron content in pancreas ([3]; 2 mg intraperitoneal, mice): 40.74 ± 4.67 µg/g; boron content in tumor ([3]; 2 mg intraperitoneal, mice): 2.18 ± 1.18 µg/g"
"3-(1,2-Dicarba-closo-dodecarboranyl)-7-methoxy-2H-chromene [Compound 1j]",16 ± 0.16 µM,10.9 ± 3.31 µM,,,,,,,,,,,,
"3-(1,2-Dicarba-closo-dodecarboranyl)-7-methoxy-4H-chromen-4-one [Compound 1b]",47.5 ± 7.39 µM,54.7 ± 6.26 µM,,,,,,,,,,,,
"3-(1,2-Dicarba-closo-dodecarboranyl)-7-methoxychroman-4-ol [Compound 1h]",14.6 ± 1.58 µM,13.5 ± 1.02 µM,,,,,,,,,,,,
